We go through two compounds from BindingDB's records for doi:10.1021/np300764u (Heinrich-Heine University, 2013).

As usually defined, the IC50 is the concentration that gives 50% inhibition. Low readings indicate greater potency, high ones weaker potency.

The target in test [1] is Receptor tyrosine-protein kinase erbB-2 (Homo sapiens, UniProt P04626). Description: Inhibition of ERBB2 (unknown origin). Summed up: (§1)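 Biochemical (cell-free) assay within a panel of 24 protein kinases. Results reported as IC50 values. Procedure as described in earlier work.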
In test [2] the target is T1, Ephrin type-B receptor 4 (Homo sapiens, UniProt P54760).
T1 sequence (P54760 whole entry): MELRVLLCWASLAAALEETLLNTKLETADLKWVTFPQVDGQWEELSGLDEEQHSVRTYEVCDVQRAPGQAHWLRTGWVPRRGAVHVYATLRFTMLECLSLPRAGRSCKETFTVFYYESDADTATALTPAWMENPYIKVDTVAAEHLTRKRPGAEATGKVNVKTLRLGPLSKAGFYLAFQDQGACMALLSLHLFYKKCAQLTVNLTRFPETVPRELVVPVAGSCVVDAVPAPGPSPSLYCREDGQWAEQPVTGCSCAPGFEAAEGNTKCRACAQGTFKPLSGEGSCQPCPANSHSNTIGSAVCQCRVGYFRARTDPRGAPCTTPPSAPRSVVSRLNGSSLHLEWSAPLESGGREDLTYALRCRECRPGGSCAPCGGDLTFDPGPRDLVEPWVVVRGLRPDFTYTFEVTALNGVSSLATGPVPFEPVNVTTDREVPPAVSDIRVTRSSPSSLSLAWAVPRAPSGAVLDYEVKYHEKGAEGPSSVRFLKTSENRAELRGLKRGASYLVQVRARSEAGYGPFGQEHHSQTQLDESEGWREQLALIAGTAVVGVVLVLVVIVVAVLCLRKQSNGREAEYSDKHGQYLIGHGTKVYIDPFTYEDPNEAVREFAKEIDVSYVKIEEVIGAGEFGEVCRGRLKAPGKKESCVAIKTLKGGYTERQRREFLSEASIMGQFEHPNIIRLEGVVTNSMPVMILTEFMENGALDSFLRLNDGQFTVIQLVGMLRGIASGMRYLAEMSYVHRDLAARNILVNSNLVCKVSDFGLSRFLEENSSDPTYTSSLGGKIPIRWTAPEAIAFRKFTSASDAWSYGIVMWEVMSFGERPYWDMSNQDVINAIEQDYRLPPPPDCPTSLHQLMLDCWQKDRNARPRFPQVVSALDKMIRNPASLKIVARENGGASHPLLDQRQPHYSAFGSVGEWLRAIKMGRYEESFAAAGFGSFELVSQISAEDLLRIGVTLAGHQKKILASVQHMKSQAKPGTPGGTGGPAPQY
Description: Inhibition of EPHB4 (unknown origin). In a few lines:
as §1

Chain of Receptor tyrosine-protein kinase erbB-2 (P04626 whole entry): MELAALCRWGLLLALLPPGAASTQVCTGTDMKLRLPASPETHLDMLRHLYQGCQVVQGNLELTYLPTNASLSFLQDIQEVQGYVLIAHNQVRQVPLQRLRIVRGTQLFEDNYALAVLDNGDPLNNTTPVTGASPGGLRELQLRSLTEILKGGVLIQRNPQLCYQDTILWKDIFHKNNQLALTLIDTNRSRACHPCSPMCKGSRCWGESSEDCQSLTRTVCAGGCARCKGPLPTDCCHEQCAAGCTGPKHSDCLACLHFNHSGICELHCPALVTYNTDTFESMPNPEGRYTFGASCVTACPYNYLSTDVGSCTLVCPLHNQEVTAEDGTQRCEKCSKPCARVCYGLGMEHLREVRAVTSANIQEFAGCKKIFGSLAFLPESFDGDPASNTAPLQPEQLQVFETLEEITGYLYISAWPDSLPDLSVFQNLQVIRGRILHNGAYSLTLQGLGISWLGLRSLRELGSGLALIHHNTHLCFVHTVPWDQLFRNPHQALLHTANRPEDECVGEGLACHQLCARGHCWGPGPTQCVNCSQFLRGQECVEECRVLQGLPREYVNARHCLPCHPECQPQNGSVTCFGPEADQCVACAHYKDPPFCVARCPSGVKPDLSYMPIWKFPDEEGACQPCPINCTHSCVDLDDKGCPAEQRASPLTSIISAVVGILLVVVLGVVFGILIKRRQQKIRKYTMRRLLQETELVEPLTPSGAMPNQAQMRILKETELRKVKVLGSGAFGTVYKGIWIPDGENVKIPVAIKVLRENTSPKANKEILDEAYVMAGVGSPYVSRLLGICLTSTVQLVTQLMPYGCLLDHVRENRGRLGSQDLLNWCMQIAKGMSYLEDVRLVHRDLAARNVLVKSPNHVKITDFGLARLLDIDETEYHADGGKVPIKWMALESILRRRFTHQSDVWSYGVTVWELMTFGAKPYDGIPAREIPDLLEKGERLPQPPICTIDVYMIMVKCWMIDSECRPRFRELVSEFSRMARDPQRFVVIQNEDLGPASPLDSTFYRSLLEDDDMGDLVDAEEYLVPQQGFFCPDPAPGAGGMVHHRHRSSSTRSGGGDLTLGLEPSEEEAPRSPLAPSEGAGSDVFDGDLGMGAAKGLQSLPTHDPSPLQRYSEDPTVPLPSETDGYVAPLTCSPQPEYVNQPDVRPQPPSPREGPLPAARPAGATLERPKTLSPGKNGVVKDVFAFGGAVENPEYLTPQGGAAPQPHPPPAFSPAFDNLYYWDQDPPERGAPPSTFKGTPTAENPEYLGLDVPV

With `O=NC(Cc1cc(Br)c(O)c(-c2cc(CC(N=O)C(=O)NCCc3ccc(O)c(Br)c3)cc(Br)c2O)c1)C(=O)NCCc1ccc(O)c(Br)c1` (stereo not drawn) [BASTADIN 3], 2.1 µM corresponded to half-maximal inhibition in test [1] (IC50).
With `O=NC(Cc1cc(Br)c(O)c(Oc2ccc(CCNC(=O)C(Cc3cc(Br)c(O)c(-c4cc(CC(N=O)C(=O)NCCc5ccc(O)c(Br)c5)cc(Br)c4O)c3)N=O)cc2Br)c1)C(=O)NCCc1ccc(O)c(Br)c1` (stereo not drawn) [Sesquibastadin 1], the IC50 stood at 3.4 µM in test [2] and 2.1 µM in test [1].
